Results as given in ChEMBL document CHEMBL4017509, “A Dual Modulator of Farnesoid X Receptor and Soluble Epoxide Hydrolase To Counter Nonalcoholic Steatohepatitis” (J Med Chem, 2017).
The source made the active and inactive calls. The rule behind the calls is not given here.

Key:
[1] = system: Liver; assay: Drug metabolism in Sprague-Dawley rat liver microsomes assessed as N-(4-Amino-2-chlorobenzyl)-4-(tert-butyl)benzamide formation at 10 uM preincubated with NADPH regenerating system for 5 mins followed by addition of liver microsomes by LC-MS/MS method; type: ADME, microsome
[2] = biological target: Oxysterols receptor LXR-alpha (Homo sapiens) (UniProt Q13133); assay: Transactivation of human GAL4-fused LXRalpha ligand binding domain expressed in […] cells at 10 uM after 12 to 14 hrs by dual-glo luciferase reporter gene assay; type: cell-based
How it was run: (§1)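 HEK293T cells in DMEM/10% FCS, Opti-MEM before Lipofectamine LTX transfection with pFR-Luc reporter, pRL-SV40 and pFA-CMV GAL4–LBD plasmid. 5 h later compound in 0.1% DMSO, Opti-MEM, overnight (12−14 h). Dual luciferase; firefly/renilla ×1000 = RLU, fold over DMSO control; triplicates, ≥3 independent repeats.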

[3] = biological target: T1, Peroxisome proliferator-activated receptor gamma (Homo sapiens) (UniProt P37231); assay: Transactivation of PPARgamma in human HepG2 cells assessed as FAM3A mRNA expression at 10 uM after 8 to 16 hrs by SYBR green based qRT-PCR analysis relative to DMSO control; type: cell-based
T1 sequence (whole entry): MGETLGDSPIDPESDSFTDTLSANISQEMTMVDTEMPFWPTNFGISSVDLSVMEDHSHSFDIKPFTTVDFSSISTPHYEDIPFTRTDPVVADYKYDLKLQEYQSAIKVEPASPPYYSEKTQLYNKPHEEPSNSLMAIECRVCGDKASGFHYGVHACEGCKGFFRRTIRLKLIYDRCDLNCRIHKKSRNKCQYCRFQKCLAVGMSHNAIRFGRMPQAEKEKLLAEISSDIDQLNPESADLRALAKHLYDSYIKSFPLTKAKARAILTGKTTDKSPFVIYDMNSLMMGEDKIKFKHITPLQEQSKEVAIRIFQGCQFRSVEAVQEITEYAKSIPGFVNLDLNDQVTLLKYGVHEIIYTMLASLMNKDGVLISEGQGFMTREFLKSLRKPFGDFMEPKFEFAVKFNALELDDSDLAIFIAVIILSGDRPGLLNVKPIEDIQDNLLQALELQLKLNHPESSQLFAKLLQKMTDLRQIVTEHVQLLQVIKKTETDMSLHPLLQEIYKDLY
How it was run: (§2)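 HepG2 cells treated 8 or 16 h with compound or 0.1% DMSO, washed in cold PBS, RNA extracted; SYBR Green qRT-PCR in duplicate, ≥4 independent experiments (n = 3 for CD36/FAM3A). ΔΔCt method with GAPDH reference; expression as % of vehicle (100%). Pioglitazone 1 μM used as positive control for the PPARγ genes.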

[4] = biological target: T1, Peroxisome proliferator-activated receptor gamma (Homo sapiens); assay: Transactivation of PPARgamma in human HepG2 cells assessed as CD36 mRNA expression at 10 uM after 8 to 16 hrs by SYBR green based qRT-PCR analysis relative to DMSO control; type: cell-based; how it was run: as §2
[5] = biological target: T2, Bile acid receptor (Homo sapiens) (UniProt Q96RI1); assay: Transactivation of FXR in human HepG2 cells assessed as SREBP1c mRNA expression at 1 uM after 8 to 16 hrs by SYBR green based qRT-PCR analysis relative to DMSO control; type: cell-based
T2 sequence (whole entry): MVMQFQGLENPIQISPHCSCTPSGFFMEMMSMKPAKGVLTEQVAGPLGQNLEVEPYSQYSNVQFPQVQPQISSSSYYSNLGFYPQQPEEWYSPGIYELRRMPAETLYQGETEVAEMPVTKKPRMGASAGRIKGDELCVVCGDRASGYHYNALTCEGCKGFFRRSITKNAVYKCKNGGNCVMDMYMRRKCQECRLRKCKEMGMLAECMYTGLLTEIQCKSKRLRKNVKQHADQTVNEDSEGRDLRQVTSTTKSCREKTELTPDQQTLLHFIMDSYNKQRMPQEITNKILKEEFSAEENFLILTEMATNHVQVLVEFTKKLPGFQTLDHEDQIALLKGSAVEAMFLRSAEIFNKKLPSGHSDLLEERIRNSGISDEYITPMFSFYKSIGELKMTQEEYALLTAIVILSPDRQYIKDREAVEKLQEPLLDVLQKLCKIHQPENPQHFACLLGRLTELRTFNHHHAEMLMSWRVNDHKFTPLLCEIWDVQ
How it was run: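 HepG2 cells incubated with test compound (0.1 and 1 μM) or 0.1% DMSO for 8 or 16 h, washed in cold PBS, RNA extracted; target mRNA by SYBR Green qRT-PCR, duplicate samples, ≥4 independent experiments; comparative ΔΔCt with GAPDH reference, vehicle set as 100%.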

[6] = biological target: T3, Bifunctional epoxide hydrolase 2 (Homo sapiens) (UniProt P34913); assay: Inhibition of sEH in human HepG2 cells assessed as NF-kappaB mRNA expression at 1 uM after 8 to 16 hrs by SYBR green based qRT-PCR analysis relative to DMSO control; type: cell-based
T3 sequence (whole entry): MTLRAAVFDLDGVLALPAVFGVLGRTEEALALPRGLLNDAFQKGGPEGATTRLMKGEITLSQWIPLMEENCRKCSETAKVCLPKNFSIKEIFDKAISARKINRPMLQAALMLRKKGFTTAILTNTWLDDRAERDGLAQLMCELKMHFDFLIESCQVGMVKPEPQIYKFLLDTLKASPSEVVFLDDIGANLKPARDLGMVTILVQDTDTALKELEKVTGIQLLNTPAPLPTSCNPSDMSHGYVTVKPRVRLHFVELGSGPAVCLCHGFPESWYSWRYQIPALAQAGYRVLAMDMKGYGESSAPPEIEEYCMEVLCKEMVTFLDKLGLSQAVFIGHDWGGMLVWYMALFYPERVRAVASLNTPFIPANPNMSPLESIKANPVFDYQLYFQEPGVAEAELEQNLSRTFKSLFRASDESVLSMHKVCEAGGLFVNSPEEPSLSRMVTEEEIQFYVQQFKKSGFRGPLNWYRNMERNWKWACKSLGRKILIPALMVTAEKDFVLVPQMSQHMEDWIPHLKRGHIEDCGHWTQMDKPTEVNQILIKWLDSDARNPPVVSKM
How it was run: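 HepG2 cells treated with compound or 0.1% DMSO vehicle; NF-κB mRNA quantified by SYBR Green qRT-PCR, comparative ΔΔCt with GAPDH reference; expressed as % of vehicle (100%).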

[7] = biological target: T2, Bile acid receptor (Homo sapiens); assay: Transactivation of human FXR expressed in human HeLa cells co-expressing BSEP at 50 uM after 24 hrs by dual-glo luciferase reporter gene assay relative to GW4064; type: cell-based
How it was run: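 HeLa cells in DMEM/10% FCS at 37 °C, 5% CO2; switched to 0.5% charcoal-stripped FCS before calcium phosphate co-transfection with pcDNA3-hFXR, pSG5-hRXR, BSEP promoter–firefly luciferase reporter and pRL-SV40 renilla. Compound in 0.1% DMSO, phenol red-free medium, 24 h.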

[8] = biological target: Peroxisome proliferator-activated receptor alpha (Homo sapiens) (UniProt Q07869); assay: Transactivation of human GAL4-fused PPARalpha ligand binding domain expressed in […] cells at 10 uM after 12 to 14 hrs by dual-glo luciferase reporter gene assay; type: cell-based; how it was run: as §1
Chain of Peroxisome proliferator-activated receptor alpha (Homo sapiens) (Q07869 whole entry, the tested form may be a part): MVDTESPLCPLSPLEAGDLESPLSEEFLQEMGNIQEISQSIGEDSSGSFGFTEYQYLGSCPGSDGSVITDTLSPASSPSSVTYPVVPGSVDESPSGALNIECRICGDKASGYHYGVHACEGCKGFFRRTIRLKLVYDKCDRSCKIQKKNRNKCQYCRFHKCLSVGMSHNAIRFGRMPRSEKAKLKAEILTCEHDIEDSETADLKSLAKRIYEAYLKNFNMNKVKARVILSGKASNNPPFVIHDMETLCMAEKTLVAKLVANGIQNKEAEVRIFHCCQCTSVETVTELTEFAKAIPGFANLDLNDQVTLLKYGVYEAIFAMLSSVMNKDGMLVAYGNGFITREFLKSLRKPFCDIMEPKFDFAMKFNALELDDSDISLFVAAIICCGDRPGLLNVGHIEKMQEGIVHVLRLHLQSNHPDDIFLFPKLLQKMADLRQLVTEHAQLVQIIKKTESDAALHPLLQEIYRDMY

Chain of Oxysterols receptor LXR-alpha (Homo sapiens) (Q13133 whole entry, the tested form may be a part): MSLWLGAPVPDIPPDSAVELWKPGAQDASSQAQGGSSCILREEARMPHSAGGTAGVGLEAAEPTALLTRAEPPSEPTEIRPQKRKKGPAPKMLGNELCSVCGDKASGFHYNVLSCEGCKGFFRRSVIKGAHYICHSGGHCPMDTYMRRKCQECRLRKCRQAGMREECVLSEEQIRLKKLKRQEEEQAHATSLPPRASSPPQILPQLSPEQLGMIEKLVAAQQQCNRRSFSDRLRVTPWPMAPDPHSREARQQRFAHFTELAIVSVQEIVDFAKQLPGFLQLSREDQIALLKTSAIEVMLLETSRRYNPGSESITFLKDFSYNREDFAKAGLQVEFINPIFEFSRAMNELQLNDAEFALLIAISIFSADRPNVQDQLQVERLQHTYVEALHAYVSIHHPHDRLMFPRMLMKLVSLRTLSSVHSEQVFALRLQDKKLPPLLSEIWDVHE

CC(C)(C)c1ccc(C(=O)NCc2ccc(NS(C)(=O)=O)cc2Cl)cc1
Drug metabolism [1]: Metabolite_Detected
Activity [2]: inactive
Activity [3]: 142%
Activity [4]: 129%
Activity [5]: 36%
inhibition [6]: 17.6%
Emax [7]: 35%
Activity [8]: inactive
